Source: ChEMBL document CHEMBL4732051, “The discovery of potent small molecule activators of human STING” (Eur J Med Chem, 2021)
Values belong to the compound of their own block, whether it stands above or below them.

Columns and labels:
Format in all cases: cell-based
[1] = molecular target: T1, Stimulator of interferon genes protein (Homo sapiens, UniProt Q86WV6); assay: Activation of wild-type human STING expressed in HEK293T cells assessed as IRF3 reporter activation at 10 uM measured after 20 hrs by luciferase reporter gene assay
Method in brief: (§1)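 HEK293T-hSTING cells carrying a secreted luciferase reporter under an IRF-inducible promoter, made by blasticidin selection and clonal selection; parental HEK293T-luciferase cells as control. 5 x 10^5 cells per well treated at a single concentration. Supernatant luciferase read after 20 h by Quanti-Luc, as % activation relative to a positive-control agonist.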

[2] = molecular target: T1, Stimulator of interferon genes protein; assay: Activation of wild-type human STING expressed in HEK293T cells assessed as IRF3 reporter activation at 1 uM measured after 20 hrs by luciferase reporter gene assay; method in brief: as §1
[3] = molecular target: T1, Stimulator of interferon genes protein; assay: Activation of wild-type human STING expressed in HEK293T cells assessed as IRF3 reporter activation at 20 uM measured after 20 hrs by luciferase reporter gene assay; conditions: filed as activator; method in brief: as §1
[4] = molecular target: T1, Stimulator of interferon genes protein; assay: Activation of wild-type human STING expressed in HEK293T cells assessed as IRF3 reporter activation at 100 uM measured after 20 hrs by luciferase reporter gene assay; method in brief: as §1
[5] = molecular target: T1, Stimulator of interferon genes protein; assay: Activation of wild-type human STING expressed in HEK293T cells assessed as IRF3 reporter activation at 50 uM measured after 20 hrs by luciferase reporter gene assay; method in brief: as §1

T1 sequence (Q86WV6 whole entry): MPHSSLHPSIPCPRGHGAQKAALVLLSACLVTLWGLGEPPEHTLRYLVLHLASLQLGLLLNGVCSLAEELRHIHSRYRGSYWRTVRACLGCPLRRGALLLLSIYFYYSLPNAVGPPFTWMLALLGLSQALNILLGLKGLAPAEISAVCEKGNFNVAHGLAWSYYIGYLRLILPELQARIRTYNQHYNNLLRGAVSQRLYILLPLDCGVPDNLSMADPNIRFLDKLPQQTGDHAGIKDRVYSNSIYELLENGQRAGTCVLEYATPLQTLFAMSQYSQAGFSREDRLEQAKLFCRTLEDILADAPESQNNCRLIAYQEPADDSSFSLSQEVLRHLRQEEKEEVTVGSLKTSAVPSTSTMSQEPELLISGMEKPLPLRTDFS

SMILES: O=C(NCc1ccco1)c1ccc2c(c1)N(Cc1c(F)cccc1Cl)C(=O)CO2
Activity [1]: 30%

SMILES: CC1(C#N)C(=O)N(Cc2c(F)cccc2Cl)c2cc(C(=O)NCc3c(F)cc(F)cc3F)ccc21 (racemic)
Activity ([2]; filed as activator): 102%

SMILES: O=C(NCc1ccco1)c1ccc2ccn(Cc3ccccc3)c2c1
Activity [1]: -1%

SMILES: O=C(NCc1c(F)cc(F)cc1F)c1ccc2c(c1)N(Cc1c(F)cccc1Cl)C(=O)CC2
Activity ([2]; filed as activator): 107%

SMILES: CC1(C)C(=O)N(Cc2ccccc2F)c2cc(C(=O)NCc3ccco3)ccc21
Activity ([1]; filed as activator): 73%

SMILES: O=C(NCc1c(F)cc(F)cc1F)c1cnc2c(c1)N(Cc1cc(F)cc(F)c1)C(=O)CO2
Activity [2]: 3%

SMILES: O=C(NCc1ccco1)c1ccc2c(c1)N(Cc1ccccc1)C(=O)CS2
Activity [1]: 27%

SMILES: O=C(NCc1ccco1)c1ccc2[nH]c(=O)n(Cc3ccccc3Cl)c2c1
Activity [1]: -1%

SMILES: O=C(NCc1ccco1)c1ccc2c(c1)N(Cc1c(F)cccc1Cl)C(=O)CC2
Activity ([1]; filed as activator): 105%

SMILES: O=C(NCc1ccco1)c1ccc2c(c1)N(Cc1ccccc1)C(=O)CCO2
Activity [1]: -1%

SMILES: CC1Cc2ccc(C(=O)NCc3c(F)cc(F)cc3F)cc2N(Cc2c(F)cccc2Cl)C1=O (racemic)
Activity ([2]; filed as activator): 92%

SMILES: O=C(NCc1ccco1)c1ccc2c(c1)N(Cc1c(F)cccc1Cl)C(=O)C21CC1
Activity [1]: 6%

SMILES: O=C(NCc1c(F)cc(F)cc1F)c1cnc2c(c1)N(Cc1cc(F)cc(F)c1)C(=O)CC2
Activity ([1]; filed as activator): 58%

SMILES: O=C(NCc1c(F)cc(F)cc1F)c1ccc2c(c1)N(C(=O)c1c(F)cccc1Cl)CCO2
Activity [1]: 26%

SMILES: CC1(C)C(=O)N(Cc2ccccc2F)c2cc(C(=O)NCc3c(F)cc(F)cc3F)ccc21
Activity ([2]; filed as activator): 116%

SMILES: CC1(O)C(=O)N(Cc2c(F)cccc2Cl)c2cc(C(=O)NCc3c(F)cc(F)cc3F)ccc21 (racemic)
Activity [3]: 67%

SMILES: CC1(C)CC(=O)N(Cc2cc(F)cc(F)c2)c2cc(C(=O)NCc3c(F)cc(F)cc3F)ccc21
Activity ([2]; filed as activator): 102%

SMILES: CC1Oc2ncc(C(=O)NCc3c(F)cc(F)cc3F)cc2N(Cc2cc(F)cc(F)c2)C1=O (racemic)
Activity [2]: 6%

Results, then the compound that gave them:

Activity [1]: -1%
SMILES: CN1C(=O)C(C)(Cc2ccccc2)c2cc(C(=O)NCc3ccco3)ccc21 (stereo unspecified)

Activity ([2]; filed as activator): 95%
SMILES: CC1Oc2ccc(C(=O)NCc3c(F)cc(F)cc3F)cc2N(Cc2cc(F)cc(F)c2)C1=O (racemic)

Activity [1]: 0%
SMILES: O=C(NCc1ccco1)c1ccc2[nH]c(=O)n(Cc3ccccc3)c(=O)c2c1

Activity [2]: 20%
SMILES: COC1(C)C(=O)N(Cc2c(F)cccc2Cl)c2cc(C(=O)NCc3c(F)cc(F)cc3F)ccc21 (racemic)

Activity [2]: 5%
SMILES: O=C(NCc1c(F)cc(F)cc1F)c1ccc2c(n1)N(Cc1cc(F)cc(F)c1)C(=O)CC2

Activity ([2]; filed as activator): 40%
SMILES: CC1Cc2ccc(C(=O)NCc3c(F)cc(F)cc3F)cc2N(Cc2cc(F)cc(F)c2)S1(=O)=O (racemic)

Activity [4]: 7%
SMILES: O=C(NCc1ccco1)c1ccc2c(c1)N(Cc1c(F)cccc1Cl)C(=O)C[S+]2[O-] (stereo unspecified)

Activity [5]: 0%
SMILES: O=C(NCc1ccco1)c1ccc2c(c1)N(Cc1ccccc1F)C(=O)C2=O
